Measured values from ChEMBL document CHEMBL2163257 (J Med Chem, 2012).
Activity calls are given as the source filed them. The calls are words filed in the database; no cut-off is given here.

Tested on: not listed separately
Assay: Agonist activity at human H2R-C17Y-A271D Gsalphas mutant containing human H2 receptor E2 loop expressed in Sf9 cells by steady state GTPase activity assay
Type: functional
Conditions: not given
In short: (§1)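 Mutant H2R-Gsαs fusion proteins in Sf9 membranes were tested by steady-state GTPase hydrolysis: 1.0 mM MgCl2, 100 nM GTP, AppNHp/creatine phosphate regeneration, pH 7.4 Tris, 20 min at 25 °C with [γ-32P/33P]GTP, charcoal separation of Pi.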

Q: Which Activity does the source give for `Cc1nc(N)sc1CCCN/C(N)=N/C(=O)CCCCCCCCC(=O)/N=C(\N)NCCCc1sc(N)nc1C` here?
A: The Activity was “Active”.

Q: With `Cc1nc(N)sc1CCCN/C(N)=N/C(=O)CCCCCCCCC(=O)/N=C(\N)NCCCc1cnc(N)s1` as the molecule, how does the Activity read?
A: Its Activity is “Active”.

Q: With `Cc1nc(N)sc1CCCN/C(N)=N/C(=O)CCCCCCC(=O)/N=C(\N)NCCCc1sc(N)nc1C` as the molecule, how does the Activity read?
A: The Activity was “Active”.

Q: For `N/C(=N\C(=O)CCCCCCCCC(=O)/N=C(\N)NCCCc1cnc(N)s1)NCCCc1cnc(N)s1`, which Activity is on record?
A: Its Activity is “Active”.

Target: Histamine H4 receptor (Homo sapiens, UniProt Q9H3N8)
Sequence (Q9H3N8 whole entry): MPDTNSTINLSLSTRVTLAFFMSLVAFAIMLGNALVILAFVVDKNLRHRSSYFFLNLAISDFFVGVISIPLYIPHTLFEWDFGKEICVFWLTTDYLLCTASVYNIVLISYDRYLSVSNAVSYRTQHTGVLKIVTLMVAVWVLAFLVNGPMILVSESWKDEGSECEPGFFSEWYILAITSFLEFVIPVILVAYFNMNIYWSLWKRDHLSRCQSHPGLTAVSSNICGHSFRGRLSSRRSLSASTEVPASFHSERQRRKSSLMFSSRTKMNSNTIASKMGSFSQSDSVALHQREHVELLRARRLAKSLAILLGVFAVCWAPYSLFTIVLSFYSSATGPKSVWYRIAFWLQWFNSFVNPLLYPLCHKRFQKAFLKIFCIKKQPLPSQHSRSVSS
Assay: Agonist activity at human H4R-RGS19 Galphai2 Gbeta1gamma2 expressed in Sf9 cells at 0.1 nM to 1 mM by steady state GTPase activity assay
Type: functional
Conditions: not given
In short: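 Sf9 membranes coexpressing hH4R-RGS19 with Gαi2 and Gβ1γ2 were assayed for GTP hydrolysis with 5.0 mM MgCl2 and 100 mM NaCl (final), 100 nM GTP, 50 mM Tris-HCl pH 7.4. Ligands spanned 0.1 nM–1 mM. Preincubation was 2 min, then 20 min at 25 °C with [γ-32P]GTP or [γ-33P]GTP. Charcoal quench; Pi counted. Sigmoidal nonlinear regression; efficacy relative to histamine.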

Q: For `N/C(=N\C(=O)CCCCCCCCCCCCCCC(=O)/N=C(\N)NCCCc1c[nH]cn1)NCCCc1c[nH]cn1`, which EC50 is on record?
A: Its EC50 is 339 nM.

Q: Which EC50 does the source give for `N=C(NCCCc1cnc[nH]1)NC(=O)CCCCCCCCCCCCCCCCCCCCC(=O)NC(N)=NCCCc1cnc[nH]1` here?
A: Its EC50 is > 1000 nM.

Target: Histamine H2 receptor (Homo sapiens, UniProt P25021)
Sequence (P25021 whole entry): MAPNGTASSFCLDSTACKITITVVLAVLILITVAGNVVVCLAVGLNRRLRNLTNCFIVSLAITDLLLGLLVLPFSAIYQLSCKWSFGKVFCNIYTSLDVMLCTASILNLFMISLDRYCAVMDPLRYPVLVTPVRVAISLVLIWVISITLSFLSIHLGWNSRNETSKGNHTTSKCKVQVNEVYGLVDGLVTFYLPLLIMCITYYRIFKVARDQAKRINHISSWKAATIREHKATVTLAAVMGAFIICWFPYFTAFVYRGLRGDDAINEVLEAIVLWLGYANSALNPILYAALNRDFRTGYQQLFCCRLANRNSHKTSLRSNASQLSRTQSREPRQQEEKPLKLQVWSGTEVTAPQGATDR
Assay: Intrinsic agonist activity at human H2R-Gsalphas expressed in Sf9 cells by steady state GTPase activity assay relative to histamine
Type: functional
Conditions: not given
In short: (§2)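 Steady-state GTPase assay with Sf9 membranes (5–20 µg protein) expressing hH2R- or gpH2R-Gsαs, in 50 mM Tris-HCl pH 7.4. Mix: 1.0 mM MgCl2, 100 µM EDTA, 100 nM GTP, 100 µM AppNHp, 5 mM creatine phosphate, creatine kinase, 0.2% BSA, ligand 0.1 nM–10 µM. After 2 min at 25 °C, [γ-32P]GTP or [γ-33P]GTP was added and reacted 20 min at 25 °C. Charcoal stop; released Pi counted. Emax referenced to histamine (1.0). Two to six experiments, duplicate.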

Q: For `N/C(=N\C(=O)CCCCCCCCCCCCCCC(=O)/N=C(\N)NCCCc1c[nH]cn1)NCCCc1c[nH]cn1`, which Intrinsic activity is on record?
A: Its Intrinsic activity is 0.29.

Q: For `Cc1nc(N)sc1CCCN/C(N)=N/C(=O)CCCCCCCCC(=O)/N=C(\N)NCCCc1sc(N)nc1C`, which Intrinsic activity is on record?
A: The Intrinsic activity was 0.53.

Q: With `Cc1nc(N)sc1CCCN/C(N)=N/C(=O)CCCCCCCCC(=O)/N=C(\N)NCCCc1cnc(N)s1` as the molecule, how does the Intrinsic activity read?
A: The Intrinsic activity was 0.75.

Q: Which Intrinsic activity does the source give for `Cc1nc(N)sc1CCCN/C(N)=N/C(=O)CCCCCCC(=O)/N=C(\N)NCCCc1sc(N)nc1C` here?
A: Its Intrinsic activity is 0.62.

Q: With `N/C(=N\C(=O)CCCCCCCCC(=O)/N=C(\N)NCCCc1cnc(N)s1)NCCCc1cnc(N)s1` as the molecule, how does the Intrinsic activity read?
A: Its Intrinsic activity is 0.75.

Target: Histamine H2 receptor (Cavia porcellus) (UniProt P47747)
Sequence (P47747 whole entry): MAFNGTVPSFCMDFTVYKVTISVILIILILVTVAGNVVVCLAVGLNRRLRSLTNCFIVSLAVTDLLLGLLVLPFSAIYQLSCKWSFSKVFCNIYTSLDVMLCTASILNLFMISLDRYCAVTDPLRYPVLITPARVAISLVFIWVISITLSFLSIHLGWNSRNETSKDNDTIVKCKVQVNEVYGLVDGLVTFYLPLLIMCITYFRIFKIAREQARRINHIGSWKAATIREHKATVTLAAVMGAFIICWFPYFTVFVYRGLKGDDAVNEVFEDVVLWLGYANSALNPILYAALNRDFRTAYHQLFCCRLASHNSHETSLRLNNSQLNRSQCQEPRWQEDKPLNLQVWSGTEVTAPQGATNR
Assay: Intrinsic agonist activity at guinea pig H2R-Gsalphas expressed in Sf9 cells by steady state GTPase activity assay relative to histamine
Type: functional
Conditions: not given
In short: as §2

Q: Which Intrinsic activity does the source give for `N/C(=N\C(=O)CCCCCCCCCCCCCCC(=O)/N=C(\N)NCCCc1c[nH]cn1)NCCCc1c[nH]cn1` here?
A: The Intrinsic activity was 0.85.

Q: With `Cc1nc(N)sc1CCCN/C(N)=N/C(=O)CCCCCCCCC(=O)/N=C(\N)NCCCc1sc(N)nc1C` as the molecule, how does the Intrinsic activity read?
A: The Intrinsic activity was 0.79.

Q: Which Intrinsic activity does the source give for `Cc1nc(N)sc1CCCN/C(N)=N/C(=O)CCCCCCCCC(=O)/N=C(\N)NCCCc1cnc(N)s1` here?
A: The Intrinsic activity was 0.89.

Q: With `Cc1nc(N)sc1CCCN/C(N)=N/C(=O)CCCCCCC(=O)/N=C(\N)NCCCc1sc(N)nc1C` as the molecule, how does the Intrinsic activity read?
A: The Intrinsic activity was 0.81.

Q: Which Intrinsic activity does the source give for `N/C(=N\C(=O)CCCCCCCCC(=O)/N=C(\N)NCCCc1cnc(N)s1)NCCCc1cnc(N)s1` here?
A: The Intrinsic activity was 0.94.

Target: Histamine H2 receptor (Cavia porcellus) (UniProt P47747)
Assay: Intrinsic agonist activity at H2R in spontaneously beating guinea pig right atrium assessed as increase in heart rate relative to histamine
Type: functional, tissue-based
Conditions: Cardiac atrium
In short: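 Isolated spontaneously beating guinea pig right atrium. Ligand stocks (10 mM) and dilutions were made in fresh bath fluid. Tissue was washed for 30 min and equilibrated for 15 min. […] Emax is relative to maximal histamine heart-rate increase. Three to five experiments.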

Q: With `Cc1nc(N)sc1CCCN/C(N)=N/C(=O)CCCCCCCCC(=O)/N=C(\N)NCCCc1sc(N)nc1C` as the molecule, how does the Intrinsic activity read?
A: The Intrinsic activity was 0.62.

Q: With `Cc1nc(N)sc1CCCN/C(N)=N/C(=O)CCCCCCC(=O)/N=C(\N)NCCCc1sc(N)nc1C` as the molecule, how does the Intrinsic activity read?
A: The Intrinsic activity was 0.64.

Target: Histamine H3 receptor (Homo sapiens, UniProt Q9Y5N1)
Sequence (Q9Y5N1 whole entry): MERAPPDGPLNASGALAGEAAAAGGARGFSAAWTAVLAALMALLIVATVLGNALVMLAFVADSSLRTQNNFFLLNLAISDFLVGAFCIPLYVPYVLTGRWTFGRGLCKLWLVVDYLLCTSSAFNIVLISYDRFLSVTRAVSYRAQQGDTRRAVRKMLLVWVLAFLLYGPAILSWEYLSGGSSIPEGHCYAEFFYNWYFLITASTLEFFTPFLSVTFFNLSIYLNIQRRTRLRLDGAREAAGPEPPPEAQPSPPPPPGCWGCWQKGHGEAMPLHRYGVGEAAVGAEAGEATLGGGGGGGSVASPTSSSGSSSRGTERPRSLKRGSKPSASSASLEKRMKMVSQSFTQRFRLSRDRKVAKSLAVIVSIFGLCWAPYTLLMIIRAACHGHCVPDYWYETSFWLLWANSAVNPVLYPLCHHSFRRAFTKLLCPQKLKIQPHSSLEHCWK
Assay: Agonist activity at human H3R-Galphai2-Gbeta1gamma2-RGS4 expressed in Sf9 cells 0.1 nM to 1 mM by steady state GTPase activity assay
Type: functional
Conditions: not given

Q: For `N/C(=N\C(=O)CCCCCCCCCCCCCCC(=O)/N=C(\N)NCCCc1c[nH]cn1)NCCCc1c[nH]cn1`, which EC50 is on record?
A: The EC50 was > 1000 nM.

Q: With `N=C(NCCCc1cnc[nH]1)NC(=O)CCCCCCCCCCCCCCCCCCCCC(=O)NC(N)=NCCCc1cnc[nH]1` as the molecule, how does the EC50 read?
A: The EC50 was 447 nM.

Tested on: not listed separately
Assay: Agonist activity at guinea pig H2R hE2 loop Gsalphas mutant containing human H2 receptor E2 loop expressed in Sf9 cells by steady state GTPase activity assay
Type: functional
Conditions: Cavia porcellus
In short: as §1

Q: For `Cc1nc(N)sc1CCCN/C(N)=N/C(=O)CCCCCCCCC(=O)/N=C(\N)NCCCc1sc(N)nc1C`, which Activity is on record?
A: Its Activity is “Active”.

Q: With `Cc1nc(N)sc1CCCN/C(N)=N/C(=O)CCCCCCCCC(=O)/N=C(\N)NCCCc1cnc(N)s1` as the molecule, how does the Activity read?
A: The Activity was “Active”.

Q: For `Cc1nc(N)sc1CCCN/C(N)=N/C(=O)CCCCCCC(=O)/N=C(\N)NCCCc1sc(N)nc1C`, which Activity is on record?
A: Its Activity is “Active”.

Q: For `N/C(=N\C(=O)CCCCCCCCC(=O)/N=C(\N)NCCCc1cnc(N)s1)NCCCc1cnc(N)s1`, which Activity is on record?
A: The Activity was “Active”.
